This is an account of results in ChEMBL document CHEMBL4251576, “Synthesis and biological evaluation of curcumin inspired imidazo[1,2-a]pyridine analogues as tubulin polymerization inhibitors” (Eur J Med Chem, 2018).

The structures appear in SMILES notation. Where a name gives a salt, the structure may show the parent alone.

The subject of one experiment is HGC-27. The experiment is described as follows: Cytotoxicity against human HGC27 cells assessed as inhibition of cell viability after 48 hrs by MTT assay. The settings on record: HGC-27, 48 h. It counts as functional, cell-based. The essentials:
(§1)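 Cells were seeded at 2.5‒5 x 10^3 per well in DMEM or RPMI with 10% FBS and grown 24 h at 37 °C under CO2. Compounds diluted in medium were added alongside vehicle control for 48 h. MTT (0.5 mg/mL) was added for 4 h, formazan dissolved in DMSO and absorbance read at 570 nm. IC50 is the concentration giving 50% loss of viability; mean ± SD of three experiments, each in triplicate.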
(Tetrazolium assays rely on reduction of a dye to a coloured formazan, in cell work by metabolically active cells.)

Experiment [1] concerns DU-145. The experiment is described as follows: Potency index, ratio of curcumin IC50 to test compound IC50 for human DU145 cells. The format is functional.
Experiment [2] relates to DU-145. The experiment is described as follows: Cytotoxicity against human DU145 cells assessed as inhibition of cell viability after 48 hrs by MTT assay. It counts as functional, cell-based. To be noted: DU-145, 48 h. The essentials: as §1
Experiment [3] relates to PC-3. Nature of the experiment: Potency index, ratio of curcumin IC50 to test compound IC50 for human PC3 cells. The format is functional.
Another experiment has as its system 4T1. Nature of the experiment: Cytotoxicity against mouse 4T1 cells assessed as inhibition of cell viability after 48 hrs by MTT assay. It counts as functional, cell-based. To be noted: 4T1, 48 h. The essentials: as §1
The test system of experiment [4] is NCI-H460. The experiment is described as follows: Cytotoxicity against human NCI-H460 cells assessed as inhibition of cell viability after 48 hrs by MTT assay. The format is functional, cell-based. The settings on record: NCI-H460, 48 h. An outline of the steps:
as §1

The subject of a further experiment is HeLa. Nature of the experiment: Cytotoxicity against human HeLa cells assessed as inhibition of cell viability after 48 hrs by MTT assay. It counts as functional, cell-based. The essentials: as §1
For experiment [5], the system named is NCI-H460. Nature of the experiment: Potency index, ratio of curcumin IC50 to test compound IC50 for human NCI-H460 cells. It counts as functional.
The test system of experiment [6] is PC-3. Nature of the experiment: Cytotoxicity against human PC3 cells assessed as inhibition of cell viability after 48 hrs by MTT assay. It counts as functional, cell-based. To be noted: PC-3, 48 h. The essentials:
as §1

Turning to `COc1ccc(-c2c(/C=C/C(=O)/C=C/c3ccc(OC)c(OC)c3)nc3ccccn23)cc1`, the IC50 (as a rule, the concentration at which inhibition is half-maximal) amounted to 7.84 µM in the experiment with HGC-27; 4 µM in the experiment with DU-145 [2]; 5.61 µM with 4T1; 4.28 µM in the experiment with NCI-H460 [4]; 6.66 µM in the experiment with HeLa; 3.64 µM in the experiment with PC-3 [6]. Further, the entries for the “Ratio IC50” value in the experiment on DU-145 [1], in the experiment with PC-3 [3] and in the experiment with NCI-H460 [5] were 8.3, 5.1 and 4, respectively.

For `COc1ccc(/C=C/C(=O)/C=C/c2nc3ccccn3c2-c2ccc(F)c(F)c2)cc1OC`, the IC50 is 3.38 µM in the experiment with HGC-27; 4.87 µM in the experiment with DU-145 [2]; 3.45 µM with 4T1; 3.01 µM with NCI-H460 [4]; 5.58 µM with HeLa; 5.43 µM with PC-3 [6]. Besides, the “Ratio IC50” value came out at 6.8 with DU-145 [1], 3.4 in the experiment with PC-3 [3] and 5.7 in the experiment with NCI-H460 [5].

Turning to `COc1cc(OC)c(/C=C/C(=O)/C=C/c2nc3ccccn3c2-c2ccccc2)c(OC)c1`, the IC50 in the experiment on HGC-27, with DU-145 [2], in the experiment on 4T1, in the experiment with NCI-H460 [4], with HeLa and in the experiment on PC-3 [6] was more than 10 µM throughout.

With `COc1ccc(/C=C/C(=O)/C=C/c2nc3ccccn3c2-c2ccccc2)c(OC)c1`, the IC50 with HGC-27, with DU-145 [2], in the experiment on 4T1, with NCI-H460 [4], with HeLa and with PC-3 [6] was more than 10 µM throughout.

With `COc1ccc(/C=C/C(=O)/C=C/c2nc3ccccn3c2-c2cccc(OC)c2)cc1`, the IC50 in the experiment on HGC-27, in the experiment with DU-145 [2], with 4T1, with NCI-H460 [4], in the experiment on HeLa and in the experiment on PC-3 [6] was more than 10 µM each time.

As to `COc1cc(/C=C/C(=O)CC(=O)/C=C/c2ccc(O)c(OC)c2)ccc1O` [CURCUMIN], in the experiment with PC-3 [6], the IC50 amounted to 18.7 µM.

Turning to `COc1ccc(-c2c(/C=C/C(=O)/C=C/c3cc(OC)c(OC)cc3OC)nc3ccccn23)cc1`, the IC50 is 8.77 µM in the experiment on HGC-27; 5.63 µM in the experiment with DU-145 [2]; 4.69 µM in the experiment with 4T1; 5.52 µM in the experiment on NCI-H460 [4]; 9.41 µM in the experiment with HeLa; 7.24 µM in the experiment with PC-3 [6]. The “Ratio IC50” value in the experiment on DU-145 [1] was determined as 5.9; with PC-3 [3], 2.6; with NCI-H460 [5], 3.1.

Regarding `COc1ccc(-c2c(/C=C/C(=O)/C=C/c3cc(OC)ccc3OC)nc3ccccn23)cc1`, the half-inhibitory concentration (IC50) in the experiment with HGC-27, in the experiment with DU-145 [2], in the experiment on 4T1, in the experiment with NCI-H460 [4], with HeLa and with PC-3 [6] was more than 10 µM each time.

Turning to `COc1ccc(-c2c(/C=C/C(=O)/C=C/c3ccc(OC)cc3OC)nc3ccccn23)cc1`, the IC50 in the experiment with HGC-27, in the experiment with DU-145 [2], in the experiment with 4T1, in the experiment with NCI-H460 [4], in the experiment on HeLa and in the experiment with PC-3 [6] was more than 10 µM each time.

`COc1ccc(/C=C/C(=O)/C=C/c2nc3ccccn3c2-c2ccc(OC)cc2)cc1`: the IC50 in the experiment with HGC-27, in the experiment on DU-145 [2], with 4T1, in the experiment on NCI-H460 [4], with HeLa and with PC-3 [6] was more than 10 µM throughout.

As for `COc1cccc(-c2c(/C=C/C(=O)/C=C/c3ccc(OC)c(OC)c3)nc3ccccn23)c1`, the IC50 in the experiment on HGC-27, in the experiment on DU-145 [2], in the experiment with 4T1, with NCI-H460 [4], in the experiment on HeLa and in the experiment on PC-3 [6] was more than 10 µM in each case.

On to `COc1ccc(OC)c(/C=C/C(=O)/C=C/c2nc3ccccn3c2-c2ccccc2)c1`, for which the IC50 was determined as 7.08 µM in the experiment on HGC-27; 3.38 µM in the experiment on DU-145 [2]; 3.38 µM in the experiment on 4T1; 4.01 µM in the experiment on NCI-H460 [4]; 5.51 µM in the experiment with HeLa; 3.03 µM in the experiment on PC-3 [6]. Moreover, the “Ratio IC50” value with DU-145 [1] turned out to be 9.8; with PC-3 [3], 6.1; in the experiment on NCI-H460 [5], 4.3.

Take `COc1cccc(-c2c(/C=C/C(=O)/C=C/c3cc(OC)ccc3OC)nc3ccccn23)c1`: the IC50 in the experiment with HGC-27, in the experiment on DU-145 [2], in the experiment on 4T1, in the experiment on NCI-H460 [4], in the experiment with HeLa and in the experiment with PC-3 [6] was more than 10 µM throughout.

Turning to `COc1ccc(/C=C/C(=O)/C=C/c2nc3ccccn3c2-c2ccccc2)cc1OC`, the IC50 in the experiment with HGC-27, with DU-145 [2], in the experiment on 4T1, with NCI-H460 [4], with HeLa and in the experiment with PC-3 [6] was more than 10 µM throughout.

Turning to `COc1ccc(/C=C/C(=O)/C=C/c2nc3ccccn3c2-c2ccc(F)c(F)c2)c(OC)c1`, the half-maximal inhibitory concentration (IC50) amounted to 10.3 µM in the experiment with HGC-27; 8.46 µM in the experiment with DU-145 [2]; 9.72 µM with 4T1; 9.53 µM in the experiment on NCI-H460 [4]; 8.41 µM in the experiment on HeLa; 8.94 µM in the experiment with PC-3 [6]. Also, the figures for the “Ratio IC50” value in the experiment on DU-145 [1], in the experiment with PC-3 [3] and in the experiment with NCI-H460 [5] were 3.9, 2.1 and 1.8, respectively.

In the case of `COc1ccc(OC)c(/C=C/C(=O)/C=C/c2nc3ccccn3c2-c2ccc(F)c(F)c2)c1`, the IC50 is 6.35 µM in the experiment with HGC-27; 4.19 µM in the experiment with DU-145 [2]; 3.27 µM in the experiment with 4T1; 3.11 µM in the experiment with NCI-H460 [4]; 4.93 µM in the experiment on HeLa; 2.84 µM in the experiment with PC-3 [6]. Moreover, the figures for the “Ratio IC50” value with DU-145 [1], in the experiment with PC-3 [3] and in the experiment on NCI-H460 [5] were 7.9, 6.6 and 5.5, respectively.

For `COc1ccc(/C=C/C(=O)/C=C/c2nc3ccccn3c2-c2ccc(F)c(F)c2)cc1`, the IC50 in the experiment on HGC-27, in the experiment on DU-145 [2], in the experiment with 4T1, with NCI-H460 [4], with HeLa and in the experiment with PC-3 [6] was more than 10 µM each time.

Turning to `COc1ccc(/C=C/C(=O)/C=C/c2nc3ccccn3c2-c2ccccc2)cc1`, the IC50 in the experiment on HGC-27, in the experiment with DU-145 [2], in the experiment with 4T1, in the experiment with NCI-H460 [4], in the experiment with HeLa and in the experiment on PC-3 [6] was more than 10 µM throughout.

With `COc1cccc(-c2c(/C=C/C(=O)/C=C/c3ccc(OC)cc3OC)nc3ccccn23)c1`, the IC50 in the experiment on HGC-27, in the experiment on DU-145 [2], in the experiment on 4T1, in the experiment on NCI-H460 [4], in the experiment on HeLa and with PC-3 [6] was more than 10 µM each time.

As for `COc1cc(OC)c(OC)cc1/C=C/C(=O)/C=C/c1nc2ccccn2c1-c1ccccc1`, the IC50 is 5.38 µM with HGC-27; 3.71 µM with DU-145 [2]; 1.68 µM with 4T1; 2.84 µM in the experiment with NCI-H460 [4]; 1.67 µM in the experiment on HeLa; 2.75 µM in the experiment on PC-3 [6]. Further, the figures for the “Ratio IC50” value in the experiment with DU-145 [1], with PC-3 [3] and in the experiment on NCI-H460 [5] were 8.9, 6.8 and 6, respectively.

As for `CC[C@]1(O)C[C@H]2CN(CCc3c([nH]c4ccccc34)[C@@](C(=O)OC)(c3cc4c(cc3OC)N(C=O)[C@H]3[C@@](O)(C(=O)OC)[C@H](OC(C)=O)[C@]5(CC)C=CCN6CC[C@]43[C@@H]65)C2)C1` [VINCRISTINE SULFATE], in the experiment on DU-145 [2], the half-maximal inhibitory concentration (IC50) came out at 71.8 µM.
